In ChEMBL document CHEMBL1138617, “Synthesis of potent antitumor and antiviral benzofuran derivatives” (Bioorg Med Chem Lett, 2009):
Where a name gives a salt, the structure may show the parent alone.

Tests used:
SF-268 = assay: Cytotoxicity against human SF268 cells by MTT assay; assay type: functional, cell-based
SK-OV-3 = assay: Cytotoxicity against human SKOV3 cells by MTT assay; assay type: functional, cell-based
NCI-H460 = assay: Cytotoxicity against human NCI-H460 cells by MTT assay; assay type: functional, cell-based
[1] = Cytotoxicity against human RKOp27 cells by MTT assay; assay type: functional, cell-based
HL-60 = assay: Cytotoxicity against human HL60 cells by MTT assay; assay type: functional, cell-based
Procedure, shortened: (§1)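 Growth inhibition by MTT assay (Mosmann method) on human cancer cell lines and on normal human fetal lung fibroblast WI 38 cells.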

U-937 = assay: Cytotoxicity against human U937 cells by MTT assay; assay type: functional, cell-based; procedure, shortened: as §1
K562 = assay: Cytotoxicity against human K562 cells by MTT assay; assay type: functional, cell-based; procedure, shortened: as §1
G-361 = assay: Cytotoxicity against human G361 cells by MTT assay; assay type: functional, cell-based; procedure, shortened: as §1
SK-MEL-28 = assay: Cytotoxicity against human SK-MEL-28 cells by MTT assay; assay type: functional, cell-based; procedure, shortened: as §1
GOTO = assay: Cytotoxicity against human GOTO cells by MTT assay; assay type: functional, cell-based; procedure, shortened: as §1
[2] = system: Human immunodeficiency virus; assay: Antiviral activity against HIV infected in human CEM-SS cells assessed as inhibition of virus induced cell killing by XTT assay; assay type: functional, organism-based; settings: Human immunodeficiency virus 1, CEM-SS
Procedure, shortened: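 Microtiter anti-HIV assay in CEM-SS cells or fresh human PBMCs, measuring inhibition of HIV-induced cell killing or HIV replication. Read-out is XTT tetrazolium reduction to formazan by viable cells.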

[3] = molecular target: Human immunodeficiency virus type 1 reverse transcriptase (Human immunodeficiency virus 1, UniProt Q72547); assay: Inhibition of recombinant HIV1 reverse transcriptase in cell free Quan-T-RT by scintillation proximity assay
[4] = Therapeutic index, ratio of toxic dose of drug for 50% of the population TD50 to minimum effective dose ED50 of the population; settings: read-out: Ratio TD50/ED50
[5] = (§2) Inhibition of HCV NS3/4A protease activity after 48 hrs by RT-PCR; design: species or system Hepacivirus hominis
Hepacivirus hominis = assay: as §2
[6] = Cytotoxicity against human hepatocytes by MTT assay; assay type: cell-based, Hepatocyte
[7] = Cytotoxicity against human WI38 cells by MTT assay; assay type: cell-based; settings: WI-38; procedure, shortened: as §1
HCV NS3-4A protease = assay: Therapeutic index, ratio of CC50 for human hepatocytes to IC50 for HCV NS3-4A protease; assay type: cell-based, Hepatocyte; settings: read-out: Ratio CC50/IC50
NB1 = assay: Cytotoxicity against human NB-1 cells by MTT assay; assay type: functional, cell-based; procedure, shortened: as §1

SMILES	IC50 (SF-268) [nM]	IC50 (SK-OV-3) [nM]	IC50 (NCI-H460) [nM]	IC50 [1] [nM]	IC50 (HL-60) [nM]	IC50 (U-937) [nM]	IC50 (K562) [nM]	IC50 (G-361) [nM]	IC50 (SK-MEL-28) [nM]	IC50 (GOTO) [nM]	EC50 [2] [nM]	IC50 [3] [nM]	selectivity ratio [4]	IC50 [5] [nM]	IC90 (Hepacivirus hominis) [nM]	CC50 [6] [nM]	IC50 [7] [nM]	selectivity ratio (HCV NS3-4A protease)	IC50 (NB1) [nM]
Nc1ccn([C@@H]2O[C@H](CO)[C@@H](O)[C@@H]2O)c(=O)n1 [CYTARABINE]	7.68																		
COc1c(C(=O)C2=CN3C=CSC3N=C2)c(O)c(OC)c2occc12 (configuration not stated)		3.28	0.0255	0.028	0.0255	0.0284	0.0446	0.0384	0.0284	0.0281	0.04	15300	22600	342	1120	127000	0.0284	371	
COc1c(C(=O)/C=C/Nc2ccncc2)c(O)c(OC)c2occc12			0.0284	0.0255	0.0263	0.0263	0.0263	0.0263	0.0281	0.0253	0.01	4800	1260	986	2310	435000	0.0253	441	
COc1cccc2c1C(=O)c1c(O)c3c(c(O)c1C2=O)C[C@@](O)(C(=O)CO)C[C@@H]3O[C@H]1C[C@H](N)[C@H](O)[C@H](C)O1 [DOXORUBICIN]		4.16				4.45	6.66			4.73									5.15
COc1c2occc2c(OC)c2c(=O)c(C=O)coc12			0.0284	0.0255	0.0313	0.0291	0.0258	0.0263	0.0266	0.0278	0.02	17500	32600	421	796	234000	0.0321	556	
COc1c(C(=O)C2=CN3OC(C)=NC3N=C2)c(O)c(OC)c2occc12 (configuration not stated)			0.0255	0.026	0.0281	0.0329	0.0284	0.0287	0.0338	0.0284	0.04	0.3	7690	> 100000			0.0281		
Nc1ccn([C@@H]2O[C@H](CO)[C@@H](O)C2(F)F)c(=O)n1 [GEMCITABINE HYDROCHLORIDE]			2.13																
CCNc1cccnc1N1CCN(C(=O)c2cc3cc(OC)ccc3[nH]2)CC1 [ATEVIRDINE MESYLATE]											1								
NCc1nc2ccccc2[nH]1			0.032	0.0255	0.0291	0.0298	0.0313	0.0305	0.0301	0.0263	0.01	5100	1760	876	2120	451000	0.0269	515	
CCC[C@H](NC(=O)[C@@H]1[C@H]2CCC[C@H]2CN1C(=O)[C@@H](NC(=O)[C@@H](NC(=O)c1cnccn1)C1CCCCC1)C(C)(C)C)C(=O)C(=O)NC1CC1														200	450	90000		1200	
CCCCCOC(=O)Nc1nc(=O)n([C@@H]2O[C@H](C)[C@@H](O)[C@H]2O)cc1F [CAPECITABINE]				4.33															
COc1c(C(=O)C2=CN3C=CC=CC3N=C2)c(O)c(OC)c2occc12 (configuration not stated)			0.0277	0.0277	0.0275	0.0298	0.0446	0.0481	0.0305	0.0329	0.03	16300	23500	> 100000			0.0255		
COc1c(C(=O)c2cnc3nc4ccccc4n3c2)c(O)c(OC)c2occc12			0.0277	0.0277	0.026	0.0272	0.0269	0.0263	0.0253	0.0278	0.02	25700	1.14e+06	564	1320	234000	0.0472	415	
COc1c(C(=O)C2=CN3C=CNC=C3N=C2)c(O)c(OC)c2occc12			0.0255	0.0284	0.0266	0.0284	0.0321	0.0298	0.026	0.0258	0.09	14600	20000	> 100000			0.0373		
COc1c(C(=O)C2=CN3C(=CN=C2)Nc2ccccc23)c(O)cc2occc12			0.0255	0.0255	0.0305	0.0301	0.0298	0.0313	0.0305	0.0291	0.06	47500	23500	> 100000			0.0284		
COc1c(C(=O)C2=CN3C(=CN=C2)Nc2ccccc23)c(O)c(OC)c2occc12			0.0255	0.0277	0.0325	0.0333	0.0338	0.0316	0.0321	0.0329	0.35	9440	21700	444	955	256000	0.0333	577	
